Data reported in ChEMBL document CHEMBL1145884, “Synthesis and biological activity of novel 1beta-methylcarbapenems with oxyiminopyrrolidinylamide moiety” (2003).
In brackets after ≈: the same amount, converted by molar mass.

Key:
Klebsiella aerogenes = assay: Antibacterial activity against Klebsiella aerogenes 1522E; format: functional
Summary of the method: (§1)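 MIC was determined by agar dilution on Mueller–Hinton medium.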

Pseudomonas aeruginosa [1] = assay: Antibacterial activity against Pseudomonas aeruginosa 9027; format: functional; summary of the method: as §1
Pseudomonas aeruginosa [2] = assay: Antibacterial activity against Pseudomonas aeruginosa 1771M; format: functional; summary of the method: as §1
Escherichia coli [3] = assay: Antibacterial activity against Escherichia coli 078; format: functional; summary of the method: as §1
Enterobacter cloacae = assay: Antibacterial activity against Enterobacter cloacae 1321E; format: functional; summary of the method: as §1
Pseudomonas aeruginosa [4] = assay: Antibacterial activity against Pseudomonas aeruginosa 1592E
Salmonella typhimurium = assay: Antibacterial activity against Salmonella Typhimurium; format: functional, Salmonella enterica subsp. enterica serovar Typhimurium; conditions: Salmonella enterica; summary of the method: as §1
Escherichia coli [5] = assay: Antibacterial activity against Escherichia coli 1507E; format: functional; summary of the method: as §1
Staphylococcus aureus [6] = assay: Antibacterial activity against Staphylococcus aureus 503; format: functional
Staphylococcus aureus [7] = assay: Antibacterial activity against Staphylococcus aureus 285; format: functional
[8] = Compound was evaluated for its relative half life of hydrolysis to meropenem by partially purified porcine renal dihydropeptidase-I (DHP-I); format: functional; conditions: Sus scrofa
Streptococcus pyogenes = assay: Antibacterial activity against Streptococcus pyogenes 308A; format: functional
Staphylococcus aureus [9] = assay: Antibacterial activity against Staphylococcus aureus SG 511; format: functional

MIC (Klebsiella aerogenes) [µg/mL] | MIC (Pseudomonas aeruginosa [1]) [µg/mL] | MIC (Pseudomonas aeruginosa [2]) [µg/mL] | MIC (Escherichia coli [3]) [µg/mL] | MIC (Enterobacter cloacae) [µg/mL] | MIC (Pseudomonas aeruginosa [4]) [µg/mL] | MIC (Salmonella typhimurium) [µg/mL] | MIC (Escherichia coli [5]) [µg/mL] | MIC (Staphylococcus aureus [6]) [µg/mL] | MIC (Staphylococcus aureus [7]) [µg/mL] | MIC (Streptococcus pyogenes) [µg/mL] | MIC (Staphylococcus aureus [9]) [µg/mL] | Compound | relative t1/2 (DHP-I hydrolysis vs meropenem) [8]
0.049 (≈ 0.108 µM) | 0.391 (≈ 0.864 µM) | 0.781 (≈ 1.73 µM) | 0.049 (≈ 0.108 µM) | 0.049 (≈ 0.108 µM) | 3.12 (≈ 6.91 µM) | 0.098 (≈ 0.217 µM) | 0.049 (≈ 0.108 µM) |  |  |  |  | CO/N=C1/CCN(C(=O)[C@@H]2C[C@H](SC3=C(C(=O)O)N4C(=O)[C@H]([C@@H](C)O)[C@H]4[C@H]3C)CN2)C1 | 
0.049 (≈ 0.102 µM) | 0.391 (≈ 0.81 µM) | 0.195 (≈ 0.404 µM) | 0.013 (≈ 0.0269 µM) | 0.025 (≈ 0.0518 µM) | 0.391 (≈ 0.81 µM) | 0.049 (≈ 0.102 µM) | 0.025 (≈ 0.0518 µM) | 0.098 (≈ 0.203 µM) | 0.195 (≈ 0.404 µM) | 0.013 (≈ 0.0269 µM) | 0.098 (≈ 0.203 µM) | C[C@@H](O)[C@H]1C(=O)N2C(C(=O)O)=C(S[C@@H]3CN[C@H](C(=O)N4C/C(=N\O)C(C(=O)O)C4)C3)[C@H](C)[C@H]12 (some centres not stated) | 0.54
0.098 (≈ 0.203 µM) | 0.391 (≈ 0.812 µM) | 0.098 (≈ 0.203 µM) | 0.025 (≈ 0.0519 µM) | 0.025 (≈ 0.0519 µM) | 0.195 (≈ 0.405 µM) | 0.098 (≈ 0.203 µM) | 0.049 (≈ 0.102 µM) | 0.049 (≈ 0.102 µM) | 0.195 (≈ 0.405 µM) | 0.004 (≈ 0.00831 µM) | 0.098 (≈ 0.203 µM) | CO/N=C1\CN(C(=O)[C@@H]2C[C@H](SC3=C(C(=O)O)N4C(=O)[C@H]([C@@H](C)O)[C@H]4[C@H]3C)CN2)CC1CN (some centres not stated) | 0.25
0.049 (≈ 0.096 µM) | 6.25 (≈ 12.2 µM) | 0.391 (≈ 0.766 µM) | 0.013 (≈ 0.0255 µM) | 0.025 (≈ 0.049 µM) | 3.12 (≈ 6.12 µM) | 0.049 (≈ 0.096 µM) | 0.049 (≈ 0.096 µM) | 0.195 (≈ 0.382 µM) | 0.391 (≈ 0.766 µM) | 0.013 (≈ 0.0255 µM) | 0.195 (≈ 0.382 µM) | CCOC(=O)C1CN(C(=O)[C@@H]2C[C@H](SC3=C(C(=O)O)N4C(=O)[C@H]([C@@H](C)O)[C@H]4[C@H]3C)CN2)C/C1=N\O (some centres not stated) | 0.26
